Data as given in ChEMBL document CHEMBL5230162 (RSC Med Chem, 2023).
In brackets after ≈: the same amount, converted by molar mass. Activity calls are given as the source filed them. No cut-off for these calls is given here.

Experiments:
[1] = Solubility of the compound in water incubated for 15 mins under shaking conditions by UV spectrophotometry; format: physicochemical
[2] = Binding affinity to human ASGPR assessed as equilibrium dissociation constant by surface plasmon resonance spectroscopy
[3] = Solubility of the compound in water incubated for 15 mins under shaking conditions by UV spectrophotometry relative to atorvastatin; format: physicochemical; settings: buffer, 0.25 h
How it was run: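 Excess compound shaken strongly in 1 ml water for 15 min, then filtered or centrifuged. 50 μL of the saturated solution diluted into 1 mL methanol. Absorbance read at 290 nm and concentration taken from standard curves.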

[4] = Stability of the compound in acetate buffer at pH 5 measured for 24 hrs by HPLC-MS analysis; format: physicochemical; settings: pH 5, 24 h
How it was run: (§1)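 Incubated at 37 °C. Aliquots taken at 0, 0.5, 1, 2, 4, 8 and 24 h and quenched in cold methanol, stored at −20 °C, centrifuged, and the supernatant analysed by HPLC-MS.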

[5] = Stability of the compound in acetate buffer at pH 5 measured after 24 hrs by HPLC-MS analysis; format: physicochemical; settings: pH 5, 24 h; how it was run: as §1
[6] = biological target: T1, 3-hydroxy-3-methylglutaryl-coenzyme A reductase (Homo sapiens) (UniProt P04035); assay: Inhibition of HMG-CoA reductase (unknown origin) in presence of cathepsin B
T1 sequence (whole entry): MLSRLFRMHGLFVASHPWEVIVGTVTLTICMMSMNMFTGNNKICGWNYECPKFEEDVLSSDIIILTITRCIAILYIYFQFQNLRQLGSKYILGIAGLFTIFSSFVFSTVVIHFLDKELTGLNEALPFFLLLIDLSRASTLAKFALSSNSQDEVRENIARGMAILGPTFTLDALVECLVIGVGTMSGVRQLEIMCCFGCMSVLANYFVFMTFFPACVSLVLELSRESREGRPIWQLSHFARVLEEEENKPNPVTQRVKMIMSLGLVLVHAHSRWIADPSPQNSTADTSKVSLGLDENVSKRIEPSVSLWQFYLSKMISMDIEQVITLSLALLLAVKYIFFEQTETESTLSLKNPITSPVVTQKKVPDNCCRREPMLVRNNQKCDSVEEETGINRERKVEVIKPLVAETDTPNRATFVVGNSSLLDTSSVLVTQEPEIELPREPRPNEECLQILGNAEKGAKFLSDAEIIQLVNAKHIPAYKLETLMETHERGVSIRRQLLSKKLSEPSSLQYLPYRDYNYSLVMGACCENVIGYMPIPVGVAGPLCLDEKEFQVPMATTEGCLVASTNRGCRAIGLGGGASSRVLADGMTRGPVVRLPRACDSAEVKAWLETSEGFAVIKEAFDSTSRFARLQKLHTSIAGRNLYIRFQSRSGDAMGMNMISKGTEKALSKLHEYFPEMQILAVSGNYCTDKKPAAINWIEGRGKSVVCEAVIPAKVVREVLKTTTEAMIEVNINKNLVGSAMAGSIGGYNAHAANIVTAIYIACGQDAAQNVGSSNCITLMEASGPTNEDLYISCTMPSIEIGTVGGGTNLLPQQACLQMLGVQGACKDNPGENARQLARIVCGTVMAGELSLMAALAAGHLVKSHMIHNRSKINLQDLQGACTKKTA
How it was run: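 Compound (40 μM final) incubated for 24 h at 37 °C with recombinant cathepsin B (30 nM final) in 0.1 M sodium acetate pH 3.6, 100 mM NaCl, 1 mM EDTA, 0.6% DMSO. 5 μL of the mixture then tested in the HMG-CoA reductase kit assay: absorbance at 340 nm every 20 s for up to 10 min, in triplicate. Controls: enzyme-only buffer and compound without protease.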

[7] = Stability of the compound in PBS buffer at pH 7.4 measured after 24 hrs by HPLC-MS analysis; format: physicochemical; settings: pH 7.4, 24 h; how it was run: as §1
[8] = biological target: T1, 3-hydroxy-3-methylglutaryl-coenzyme A reductase (Homo sapiens); assay: Inhibition of HMG-CoA reductase (unknown origin) in neutral aqueous media
How it was run: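 HMG-CoA reductase kit assay. Compounds were 0.1 mM working solutions made from 0.01 M DMSO stocks diluted in water; 2 μL of each added per well. NADPH consumption followed as absorbance at 340 nm every 20 s for up to 10 min. Activity calculated from the NADPH extinction coefficient. Run in triplicate.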

In the case of `CC(=O)N[C@H]1[C@H](OCCNC(=O)C[C@H](O)C[C@H](O)CCn2c(-c3ccc(F)cc3)c(-c3ccccc3)c(C(=O)Nc3ccccc3)c2C(C)C)O[C@H](CO)[C@H](O)[C@@H]1O`, the solubility at 0.25 h [1] is reported as 430 µM (≈ 346 µg/mL), the Kd [2] is reported as 69 nM and the “fold change (FC)” value [3] is reported as 4.

For `CC(=O)N[C@H]1[C@H](OCCn2cc(COC(=O)C[C@H](O)C[C@H](O)CCn3c(-c4ccc(F)cc4)c(-c4ccccc4)c(C(=O)Nc4ccccc4)c3C(C)C)nn2)O[C@H](CO)[C@H](O)[C@@H]1O`, the Stability [4] was “Stable”, the solubility at 0.25 h [1] was 320 µM (≈ 284 µg/mL) and the Kd [2] was 79 nM.

For `CC(=O)N[C@@H]1[C@@H](O)[C@@H](O)[C@@H](CO)O[C@H]1n1cc(COC(=O)C[C@H]2C[C@@H](CCn3c(-c4ccc(F)cc4)c(-c4ccccc4)c(C(=O)Nc4ccccc4)c3C(C)C)OC(C)(C)O2)nn1`, the solubility at 0.25 h [1] was 30 µM (≈ 26.5 µg/mL) and the Kd [2] was 0.15 nM.

For `CC(=O)N[C@H]1[C@H](OCCn2cc(CNC(=O)C[C@H](O)C[C@H](O)CCn3c(-c4ccc(F)cc4)c(-c4ccccc4)c(C(=O)Nc4ccccc4)c3C(C)C)nn2)O[C@H](CO)[C@H](O)[C@@H]1O`, the Stability [5] was “Stable”, the solubility at 0.25 h [1] was 540 µM (≈ 478 µg/mL) and the inhibition [6] was “Active”. For the same compound, the Kd [2] was 161 nM, the Stability [7] was “Stable” and the “inhibition (active/not active)” value [8] was “inactive”. The fold change (FC) [3] was 5.

For `CC(=O)N[C@@H]1[C@@H](O)[C@@H](O)[C@@H](CO)O[C@H]1n1cc(COC(=O)C[C@H](O)C[C@H](O)CCn2c(-c3ccc(F)cc3)c(-c3ccccc3)c(C(=O)Nc3ccccc3)c2C(C)C)nn1`, the Stability [4] was “Stable”, the solubility at 0.25 h [1] was 200 µM (≈ 169 µg/mL) and the Kd [2] was 48 nM. For the same compound, the “inhibition (active/not active)” value [8] was “Active”.

With `CC[C@H](C)C(=O)O[C@H]1C[C@H](O)C=C2C=C[C@H](C)[C@H](CC[C@@H](O)C[C@@H](O)CC(=O)O)[C@H]21` the inhibition [6] was “Active”.

With `CC(=O)N[C@H]1[C@H](OCCn2cc(COC(=O)C[C@H]3C[C@@H](CCn4c(-c5ccc(F)cc5)c(-c5ccccc5)c(C(=O)Nc5ccccc5)c4C(C)C)OC(C)(C)O3)nn2)O[C@H](CO)[C@H](O)[C@@H]1O` the solubility at 0.25 h [1] was 50 µM (≈ 46.4 µg/mL), the Kd [2] was 0.33 nM and the “inhibition (active/not active)” value [8] was “Active”.

Work on `CC(=O)N[C@@H]1[C@@H](O)[C@@H](O)[C@@H](CO)O[C@@H]1O` yielded a Kd [2] of 4500 nM.

With `CC(=O)N[C@@H]1[C@@H](O)[C@@H](O)[C@@H](CO)O[C@H]1n1cc(CNC(=O)C[C@H](O)C[C@H](O)CCn2c(-c3ccc(F)cc3)c(-c3ccccc3)c(C(=O)Nc3ccccc3)c2C(C)C)nn1` the Stability [5] was “Stable”, the solubility at 0.25 h [1] was 450 µM (≈ 379 µg/mL) and the inhibition [6] was “Active”. For the same compound, the Kd [2] was 113 nM, the Stability [7] was “Stable” and the “inhibition (active/not active)” value [8] was “inactive”. For the same compound, the fold change (FC) [3] was 4.
